Experimental data from article PMC5733704 (Bioorganic & medicinal chemistry, 2017).
In brackets after ≈: the same amount, converted by molar mass. Entries after “also recorded” stand apart in the source; their conditions may differ. Each block holds one compound with its values, some of them ahead of it.

Experiments:
[1] = molecular target: T1, SaFabI (Staphylococcus aureus, UniProt Q6GI75); test: SaFabI enzyme inhibition, NADPH fluorescence IC50 assay; format: biochemical; settings: for fold less potent than compound 8 (SaFabI IC50): relative to compound 8; for fold improvement in SaFabI IC50 compared to compound 1: relative to compound 1
T1 sequence (Q6GI75 1-256): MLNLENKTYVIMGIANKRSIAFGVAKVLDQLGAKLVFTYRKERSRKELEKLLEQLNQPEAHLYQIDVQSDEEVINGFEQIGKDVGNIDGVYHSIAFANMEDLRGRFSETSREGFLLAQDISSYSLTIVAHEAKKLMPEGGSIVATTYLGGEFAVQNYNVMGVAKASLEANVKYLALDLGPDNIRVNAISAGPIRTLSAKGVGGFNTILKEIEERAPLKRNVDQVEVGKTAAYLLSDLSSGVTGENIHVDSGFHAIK
Outline: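 NADPH fluorescence was read at 340/460 nm. Test compound ranged 0.4 nM–200 μM. Percent inhibition came from 10-min slopes versus DMSO control. At least two independent runs, each in duplicate. Interference was checked before substrate addition.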

[2] = molecular target: AbFabI (Acinetobacter baumannii, UniProt A0ABX6CD96); test: AbFabI enzyme inhibition, NADH fluorescence IC50 assay; format: biochemical; settings: for IC50: IC50 against AbFabI, 200 nM AbFabI, 300 μM crotonyl-CoA, 200 μM NADH; for fold higher AbFabI IC50 than compound 23: relative to compound 23
[3] = test system: E. coli strain BW25113 ΔTolC; test: MIC, microbroth dilution, E. coli efflux pump mutant; format: cell-based; settings: Escherichia coli, BW25113, read-out: MIC E. coli TolC- strain, in μM
[4] = test system: A. baumannii strain 2208; test: Checkerboard MIC with polymixin B nonapeptide against A. baumannii strain 2208; format: cell-based
[5] = test system: MDR A. baumannii; test: Checkerboard MIC with colistin against MDR A. baumannii; format: cell-based
[6] = test system: S. aureus strain RN4220 overexpressing SaFabI; test: MIC, microbroth dilution, S. aureus RN4220 overexpressing SaFabI; format: cell-based; settings: versus native strain RN4220; 4-fold or higher indicates on-target
[7] = test system: S. aureus strain RN4220 overexpressing SaFabI; settings: control; cited from earlier work
[8] = test system: A. baumannii strain 2208; test: Checkerboard MIC with colistin against A. baumannii strain 2208; format: cell-based
[9] = test system: S. aureus; test: MIC against S. aureus, stated across the strains tested; format: cell-based; settings: Staphylococcus aureus, read-out: MIC in S. aureus (across strains tested), in μM

SMILES: COc1ccc(C2CCN(C(=O)Cc3ccccc3Cl)C2)cc1 (stereo not drawn) [Compound 9]
fold less potent than compound 8 (SaFabI IC50) [1]: 25 fold

SMILES: COc1ccccc1C1CCN(C(=O)/C=C/c2ccc(NC(C)=O)nc2)C1 (stereo not drawn) [Compound 24]
IC50 [2]: < 10 µM
MIC [3]: 2 µM (≈ 0.731 µg/mL)
Effect [4]: Synergy
Effect [5]: Synergy

SMILES: O=C(N[C@H](CO)[C@H](O)c1ccc([N+](=O)[O-])cc1)C(Cl)Cl [chloramphenicol]
fold increase in MIC with S. aureus strain overexpressing SaFabI [6]: remained unchanged

SMILES: Oc1cc(Cl)ccc1Oc1ccc(Cl)cc1Cl [triclosan]
fold increase in MIC with S. aureus strain overexpressing FabI [7]: 8 fold

SMILES: CC(=O)Nc1ccc(/C=C/C(=O)N2CCC(c3ccccn3)C2)cn1 (stereo not drawn) [Compound 28]
fold higher AbFabI IC50 than compound 23 [2]: 15 to 40 fold
Effect [8]: did not show synergistic behavior; also recorded: No synergy

SMILES: O=C(Cc1ccccc1F)N1CCC(c2ccccc2)C1 (stereo not drawn) [Compound 2]
fold improvement in SaFabI IC50 compared to compound 1 [1]: 2 fold
IC50 [2]: < 10 µM

SMILES: CN(C)[C@@H]1C(O)=C(C(N)=O)C(=O)[C@@]2(O)C(O)=C3C(=O)c4c(O)cccc4[C@@](C)(O)[C@H]3C[C@@H]12 [tetracycline]
fold increase in MIC with S. aureus strain overexpressing SaFabI [6]: remained unchanged

AbFabI enzyme inhibitory activity (in words) [2]: loss in activity
SMILES: CC(C)S(=O)(=O)c1ccc(CC(=O)N2CCC(c3ccc4c(c3)OCO4)C2)cc1 (stereo not drawn) [Compound 22]
SaFabI enzyme inhibitory activity (in words) [1]: not tolerated

SMILES: CC(=O)Nc1ccc(/C=C/C(=O)N2CCC(c3ccccc3)C2)cn1 (stereo not drawn) [Compound 23]
Effect [8]: did not show synergistic behavior; also recorded: No synergy

SMILES: CC(=O)Nc1ccc(/C=C/C(=O)N2CCC(c3ccc4c(c3)OCO4)C2)cn1 (stereo not drawn) [Compound 26]
Effect [8]: did not show synergistic behavior; also recorded: No synergy

SMILES: CC(=O)Nc1ccc(/C=C/C(=O)N2CCC(c3nccs3)C2)cn1 (stereo not drawn) [Compound 27]
fold higher AbFabI IC50 than compound 23 [2]: 15 to 40 fold
Effect [8]: did not show synergistic behavior; also recorded: No synergy

SMILES: COc1ccccc1C1CCN(C(=O)/C=C/c2ccc(NC(C)=O)cc2)C1 (stereo not drawn) [Compound 29]
SaFabI enzyme inhibitory activity (in words) [1]: complete loss in enzyme inhibitory activity
AbFabI enzyme inhibitory activity (in words) [2]: complete loss in enzyme inhibitory activity

SMILES: O=C(Cc1ccccc1Cl)N1CCC(c2ccccn2)C1 (stereo not drawn) [Compound 10]
Effect [8]: did not show synergistic behavior; also recorded: No synergy/Synergy

SMILES: O=C(Cc1ccccc1Cl)N1CCC(c2ccc3c(c2)OCO3)C1 (stereo not drawn) [Compound 12]
IC50 [2]: < 10 µM
fold change in AbFabI IC50 compared to compound 1 ([2]; relative to compound 1): 2 to 3 fold
Effect [5]: Synergy

SMILES: CC[C@H]1OC(=O)[C@H](C)[C@@H](O[C@H]2C[C@@](C)(OC)[C@@H](O)[C@H](C)O2)[C@H](C)[C@@H](O[C@@H]2O[C@H](C)C[C@H](N(C)C)[C@H]2O)[C@](C)(O)C[C@@H](C)C(=O)[C@H](C)[C@@H](O)[C@]1(C)O [erythromycin]
fold increase in MIC with S. aureus strain overexpressing SaFabI [6]: remained unchanged

SMILES: O=C(Cc1ccccc1Cl)N1CCC(c2nccs2)C1 (stereo not drawn) [Compound 11]
Effect [8]: did not show synergistic behavior; also recorded: No synergy

IC50 [2]: < 10 µM
SMILES: COc1ccccc1C1CCN(C(=O)Cc2ccccc2Cl)C1 (stereo not drawn) [Compound 8]
Effect [5]: Synergy

SMILES: O=C(Cc1ccccc1Cl)N1CCC(c2ccccc2)C1 (stereo not drawn) [Compound 1]
IC50 [2]: < 10 µM
Effect [4]: Synergy
Effect [5]: Synergy
MIC [9]: 42 to 84 µM (≈ 12.6 to 25.2 µg/mL)

IC50 [2]: < 10 µM
SMILES: O=C(Cc1cccc(F)c1F)N1CCC(c2ccccc2)C1 (stereo not drawn) [Compound 4]

SMILES: O=C(Cc1c(F)cccc1F)N1CCC(c2ccccc2)C1 (stereo not drawn) [Compound 6]
fold improvement in SaFabI IC50 compared to compound 1 [1]: 5 fold
IC50 [2]: < 10 µM

SMILES: COc1ccccc1C1CCN(C(=O)Cc2c(F)cccc2F)C1 (stereo not drawn) [Compound 7]
fold poorer SaFabI inhibitory activity compared to compound 6 ([1]; relative to compound 6): ~3 fold
fold less potent than compound 8 (SaFabI IC50) [1]: 11 fold
IC50 [2]: < 10 µM
Effect [8]: excellent synergy

SMILES: COc1ccccc1C1CCN(C(=O)Cc2cccc(F)c2F)C1 (stereo not drawn) [Compound 5]
fold less potent than compound 8 (SaFabI IC50) [1]: 6 fold

SMILES: CN[C@@H]1[C@H](O[C@H]2[C@H](O[C@H]3[C@H](O)[C@@H](O)[C@H](N=C(N)N)[C@@H](O)[C@@H]3N=C(N)N)O[C@@H](C)[C@]2(O)C=O)O[C@@H](CO)[C@H](O)[C@H]1O [streptomycin]
fold increase in MIC with S. aureus strain overexpressing SaFabI [6]: remained unchanged

SMILES: COc1ccccc1C1CCN(C(=O)Cc2ccccc2F)C1 (stereo not drawn) [Compound 3]
fold less potent than compound 8 (SaFabI IC50) [1]: 9 fold
